# Source: publication PMC2900601 (Cell, 2009)
# Substitutions are numbered along the chain they refer to. Read-outs that look alike come from different tables or passages of the source. Where no end group is shown, it is not given here. [ ]: non-standard residue; d: D form. pT = C[C@@H](OP(=O)(O)O)[C@H](N)C(=O)O; pS = N[C@@H](COP(=O)(O)O)C(=O)O
# T1: spNbs1 FHA/BRCT2 region (1-324) (Schizosaccharomyces pombe, UniProt O43070)
# T1 sequence (O43070 1-324): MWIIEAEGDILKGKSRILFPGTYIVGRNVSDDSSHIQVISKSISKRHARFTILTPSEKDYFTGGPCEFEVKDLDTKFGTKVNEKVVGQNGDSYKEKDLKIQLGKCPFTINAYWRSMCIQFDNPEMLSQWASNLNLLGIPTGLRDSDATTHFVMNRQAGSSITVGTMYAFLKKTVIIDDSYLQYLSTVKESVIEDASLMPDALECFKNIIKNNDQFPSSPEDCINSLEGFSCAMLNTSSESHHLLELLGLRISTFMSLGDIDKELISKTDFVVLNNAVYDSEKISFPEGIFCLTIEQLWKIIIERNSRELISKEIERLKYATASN
# T2: human Nbs1 (hNbs1) FHA/BRCT fragment (1-382) (Homo sapiens, UniProt O60934)
# T2 sequence (O60934 1-382): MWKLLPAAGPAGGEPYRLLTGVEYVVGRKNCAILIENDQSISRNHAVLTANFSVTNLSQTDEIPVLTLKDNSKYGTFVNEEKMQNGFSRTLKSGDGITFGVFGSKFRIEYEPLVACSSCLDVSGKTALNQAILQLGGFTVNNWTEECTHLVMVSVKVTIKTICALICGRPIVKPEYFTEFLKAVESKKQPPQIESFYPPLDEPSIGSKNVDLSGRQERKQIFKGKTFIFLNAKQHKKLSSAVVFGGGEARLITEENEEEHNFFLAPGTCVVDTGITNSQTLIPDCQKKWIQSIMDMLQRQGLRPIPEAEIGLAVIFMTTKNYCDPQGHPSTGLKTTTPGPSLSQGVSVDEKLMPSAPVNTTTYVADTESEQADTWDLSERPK
# T3: spNbs1 (1-324) R27A (Schizosaccharomyces pombe, UniProt O43070 1-324, R27A)
# T3 sequence: T1 sequence (O43070 1-324) with R27A
# T4: human Nbs1 N-terminal FHA/BRCT-repeat fragment (1-382) (human, UniProt O60934 1-382)
# T4 sequence: T2 sequence (O60934 1-382)
# T5: hNbs1 (1-382) K160M (human, UniProt O60934 1-382, K160M)
# T5 sequence: T2 sequence (O60934 1-382) with K160M
# T6: hNbs1 (1-382) R28A (human, UniProt O60934 1-382, R28A)
# T6 sequence: T2 sequence (O60934 1-382) with R28A
# T7: hNbs1 (1-382) S42A (human, UniProt O60934 1-382, S42A)
# T7 sequence: T2 sequence (O60934 1-382) with S42A
# Key:
# [1] = target: Schizosaccharomyces pombe Nbs1 N-terminal FHA/BRCT-repeat fragment (1-324) (Schizosaccharomyces pombe) (UniProt O43070); assay: ITC
# [2] = target: human Nbs1 N-terminal FHA/BRCT-repeat fragment (1-382) (human) (UniProt O60934); assay: ITC
# [3] = target: T1, spNbs1 FHA/BRCT2 region (1-324); assay: ITC of phosphopeptides with wild-type spNbs1 N-terminal fragment; assay type: binding
# In short: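 Purified recombinant […] N-terminal fragment of S. pombe Nbs1 titrated by ITC with the same Mdc1 phosphothreonine peptide used for the human protein. An unphosphorylated peptide of identical sequence was also tested. Affinity was derived from the titration.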
# [4] = target: T2, human Nbs1 (hNbs1) FHA/BRCT fragment (1-382); assay: ITC of phosphopeptides with wild-type hNbs1 N-terminal fragment; assay type: binding
# [5] = target: T3, spNbs1 (1-324) R27A; assay: ITC
# [6] = target: T4, human Nbs1 N-terminal FHA/BRCT-repeat …; assay: ITC
# [7] = target: T5, hNbs1 (1-382) K160M; assay: ITC
# [8] = target: T6, hNbs1 (1-382) R28A; assay: ITC
# [9] = target: T7, hNbs1 (1-382) S42A; assay: ITC
molecule,measurement,setting,value
Ctp1 Site 2 peptide phosphorylated only on pThr-89,fold weaker binding than the di-phosphorylated Site 2 peptide,[1],10 fold
Ctp1 Site 2 di-phosphorylated peptide (pSer-87 and pThr-89),Kd,[1],50 nM
Mdc1 pSDpTD motif di-phosphorylated peptide (Mdc1 residues 325-336) (from UniProt Q14676 325-336),Kd,[2],1000 nM
same,stoichiometry N,[2],> 1
same,Kd,[1],500 nM
Ctp1 Site 1 peptide phosphorylated only on pThr-79,fold weaker binding than the di-phosphorylated Site 1 peptide,[1],8 fold
Ctp1 Site 1 di-phosphorylated peptide (pSer-77/pThr-79),fold weaker binding than the di-phosphorylated Site 2 peptide,[1],30 fold
pSDTD: Mdc1 peptide of the same sequence in which the threonine was not phosphorylated (GFID[pS]DTDAEEE),binding to spNbs1 (in words),[3],neither spNbs1 nor hNbs1 bound
same,binding to hNbs1 (in words),[4],neither spNbs1 nor hNbs1 bound
same,binding to hNbs1 (in words),[4]; listed as mono-phosphorylated pSDTD,lack of hNbs1 interactions
Ctp1 peptide containing singly phosphorylated Thr-78,Kd,[1],200 nM
Mdc1 SDpTD mono-phosphorylated peptide,fold reduced affinity against the di-phosphorylated Mdc1 peptide,[2],17 fold
GFID[pS]D[pT]DAEEE [Mdc1 pSDpTD motif di-phosphorylated peptide (Mdc1 residues 325-336)],fold reduction of apparent binding affinity against wild-type spNbs1,[5],~100 fold
FID[pS]D[pT]DVEEE [di-phosphorylated peptide with a core consensus of all six Mdc1 motifs (FIDpSDpTDVEEE)],stoichiometry N,[6],> 1
same,fold reduction of stoichiometry against wild-type hNbs1,[7],~2 fold
same,fold reduction of stoichiometry against wild-type hNbs1,[8],~2 fold
same,fold reduction of stoichiometry against wild-type hNbs1,[9],~2 fold
